Measured values published in ChEMBL document CHEMBL1667772 (Bioorg Med Chem Lett, 2011).
Activity calls are given as the source filed them. The rule behind the calls is not given here.

How the values were obtained:
[1] = target: T1, Bifunctional epoxide hydrolase 2 (Homo sapiens, UniProt P34913); assay: Inhibition of human soluble epoxide hydrolase
T1 sequence (P34913 whole entry): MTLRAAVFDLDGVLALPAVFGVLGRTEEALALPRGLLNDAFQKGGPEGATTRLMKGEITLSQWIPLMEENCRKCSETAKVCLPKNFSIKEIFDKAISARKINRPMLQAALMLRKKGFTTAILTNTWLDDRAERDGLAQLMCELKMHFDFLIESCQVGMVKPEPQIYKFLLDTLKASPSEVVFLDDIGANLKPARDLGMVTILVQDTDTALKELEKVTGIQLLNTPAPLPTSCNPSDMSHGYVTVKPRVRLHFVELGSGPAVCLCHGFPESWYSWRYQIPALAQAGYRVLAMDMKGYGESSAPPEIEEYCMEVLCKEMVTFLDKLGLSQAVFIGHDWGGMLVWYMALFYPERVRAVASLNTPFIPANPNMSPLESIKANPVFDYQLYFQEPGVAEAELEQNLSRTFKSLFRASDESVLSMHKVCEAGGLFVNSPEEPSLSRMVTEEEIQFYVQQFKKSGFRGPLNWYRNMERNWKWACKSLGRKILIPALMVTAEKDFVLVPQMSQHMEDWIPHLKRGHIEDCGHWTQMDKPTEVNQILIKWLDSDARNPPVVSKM

[2] = target: Voltage-gated inwardly rectifying potassium channel KCNH2 (Homo sapiens, UniProt Q12809); assay: Inhibition of human ERG by patch clamp analysis
Procedure, shortened: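 hERG inhibition measured by high-throughput patch clamp; percent inhibition at 30 µM.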

[3] = AUC (24 hrs) in rat at 10 mg/kg, po; assay type: ADME, organism-based; design: time < 24 hr, dose 10 mg/kg, route oral; details: plasma
[4] = target: T1, Bifunctional epoxide hydrolase 2; assay type: cell-based, HUVEC
[5] = Oral bioavailability in rat; assay type: ADME, organism-based; details: in vivo
Mus musculus [6] = assay: Inhibition of soluble epoxide hydrolase in diet induced obese mouse assessed as inhibition of EET hydrolysis at 100 mg/kg, po BID for 12 weeks measured 7 hrs post last dose
Rattus norvegicus [7] = assay: Antihypertensive activity against AngII-induced hypertension in telemetered rat assessed as decrease in systolic blood pressure at 50 mg/kg, po; details: Artery, read-out: INH
Rattus norvegicus [8] = assay: Antihypertensive activity against AngII-induced hypertension in telemetered rat assessed as decrease in diastolic blood pressure at 50 mg/kg, po; assay type: functional, organism-based; design: dose 50 mg/kg; details: Artery
Procedure, shortened: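 Sprague–Dawley rats made hypertensive by continuous AngII infusion, 65 ng/min. Dosed orally twice daily as a suspension in 0.5% carboxymethylcellulose, 0.1% Tween 80. Systolic and diastolic pressure recorded continuously by telemetry and compared against vehicle control.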

Cytochrome P450 1A2 = target: T2, Cytochrome P450 1A2 (Homo sapiens, UniProt P05177); assay: Inhibition of CYP1A2; assay type: ADME
T2 sequence (P05177 whole entry): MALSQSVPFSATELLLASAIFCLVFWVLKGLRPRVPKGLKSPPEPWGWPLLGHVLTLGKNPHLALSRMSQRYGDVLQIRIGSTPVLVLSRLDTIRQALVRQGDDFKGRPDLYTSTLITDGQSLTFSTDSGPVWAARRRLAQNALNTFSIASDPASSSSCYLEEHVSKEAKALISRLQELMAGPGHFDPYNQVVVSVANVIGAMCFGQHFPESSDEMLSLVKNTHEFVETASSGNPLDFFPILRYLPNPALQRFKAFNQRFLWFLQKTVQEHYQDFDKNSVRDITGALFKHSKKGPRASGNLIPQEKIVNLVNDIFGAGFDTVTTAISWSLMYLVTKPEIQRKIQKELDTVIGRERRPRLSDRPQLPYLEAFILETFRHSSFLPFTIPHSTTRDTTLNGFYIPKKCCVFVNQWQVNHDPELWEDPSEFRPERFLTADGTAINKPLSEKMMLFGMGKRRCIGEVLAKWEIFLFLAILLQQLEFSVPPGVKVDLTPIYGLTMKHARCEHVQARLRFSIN

Cytochrome P450 3A4 = Cytochrome P450 3A4 (Homo sapiens, UniProt P08684); assay: Inhibition of CYP3A4; assay type: ADME
Cytochrome P450 2B6 = target: T3, Cytochrome P450 2B6 (Homo sapiens, UniProt P20813); assay: Inhibition of CYP2B6; assay type: ADME
T3 sequence (P20813 whole entry): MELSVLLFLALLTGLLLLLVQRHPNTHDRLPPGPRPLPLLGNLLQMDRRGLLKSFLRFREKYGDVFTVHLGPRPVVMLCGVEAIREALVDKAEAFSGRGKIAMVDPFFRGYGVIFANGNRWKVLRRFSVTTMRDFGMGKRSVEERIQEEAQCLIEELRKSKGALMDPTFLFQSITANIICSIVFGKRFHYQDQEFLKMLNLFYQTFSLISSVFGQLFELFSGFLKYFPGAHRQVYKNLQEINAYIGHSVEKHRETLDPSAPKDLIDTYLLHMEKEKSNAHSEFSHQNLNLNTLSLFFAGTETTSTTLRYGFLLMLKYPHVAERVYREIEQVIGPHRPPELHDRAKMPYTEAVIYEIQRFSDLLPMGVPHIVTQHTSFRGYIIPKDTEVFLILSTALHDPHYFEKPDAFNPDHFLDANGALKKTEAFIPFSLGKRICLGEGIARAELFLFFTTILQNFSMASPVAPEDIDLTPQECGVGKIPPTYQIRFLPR

[9] = Oral bioavailability in cynomolgus monkey; assay type: ADME, organism-based, Macaca fascicularis; details: in vivo
Rattus norvegicus [10] = assay: Antihypertensive activity against spontaneously hypertensive rat assessed as decrease in mean blood pressure at 100 mg/kg, po; assay type: functional, organism-based; design: dose 100 mg/kg
Cytochrome P450 2C19 = Cytochrome P450 2C19 (Homo sapiens, UniProt P33261); assay: Inhibition of CYP2C19; assay type: ADME
Cytochrome P450 2C9 = Cytochrome P450 2C9 (Homo sapiens, UniProt P11712); assay: Inhibition of CYP2C9; assay type: ADME
Mus musculus [11] = assay: Antidiabetic activity in diet induced obese mouse assessed as reduction in maximal glucose excursion at 100 mg/kg, po BID for 4 weeks; assay type: functional, organism-based; design: dose 100 mg/kg
Procedure, shortened: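 Male C57BL/6 mice fed 45% fat diet plus high fructose corn syrup (0.42 kcal/mL) for 6 weeks beforehand and throughout. Oral gavage BID for 12 weeks. After 4 weeks, intraperitoneal glucose 2 g/kg given 4 h post-dose.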

Voltage-gated inwardly rectifying potassium channel KCNH2, sequence (Q12809 whole entry): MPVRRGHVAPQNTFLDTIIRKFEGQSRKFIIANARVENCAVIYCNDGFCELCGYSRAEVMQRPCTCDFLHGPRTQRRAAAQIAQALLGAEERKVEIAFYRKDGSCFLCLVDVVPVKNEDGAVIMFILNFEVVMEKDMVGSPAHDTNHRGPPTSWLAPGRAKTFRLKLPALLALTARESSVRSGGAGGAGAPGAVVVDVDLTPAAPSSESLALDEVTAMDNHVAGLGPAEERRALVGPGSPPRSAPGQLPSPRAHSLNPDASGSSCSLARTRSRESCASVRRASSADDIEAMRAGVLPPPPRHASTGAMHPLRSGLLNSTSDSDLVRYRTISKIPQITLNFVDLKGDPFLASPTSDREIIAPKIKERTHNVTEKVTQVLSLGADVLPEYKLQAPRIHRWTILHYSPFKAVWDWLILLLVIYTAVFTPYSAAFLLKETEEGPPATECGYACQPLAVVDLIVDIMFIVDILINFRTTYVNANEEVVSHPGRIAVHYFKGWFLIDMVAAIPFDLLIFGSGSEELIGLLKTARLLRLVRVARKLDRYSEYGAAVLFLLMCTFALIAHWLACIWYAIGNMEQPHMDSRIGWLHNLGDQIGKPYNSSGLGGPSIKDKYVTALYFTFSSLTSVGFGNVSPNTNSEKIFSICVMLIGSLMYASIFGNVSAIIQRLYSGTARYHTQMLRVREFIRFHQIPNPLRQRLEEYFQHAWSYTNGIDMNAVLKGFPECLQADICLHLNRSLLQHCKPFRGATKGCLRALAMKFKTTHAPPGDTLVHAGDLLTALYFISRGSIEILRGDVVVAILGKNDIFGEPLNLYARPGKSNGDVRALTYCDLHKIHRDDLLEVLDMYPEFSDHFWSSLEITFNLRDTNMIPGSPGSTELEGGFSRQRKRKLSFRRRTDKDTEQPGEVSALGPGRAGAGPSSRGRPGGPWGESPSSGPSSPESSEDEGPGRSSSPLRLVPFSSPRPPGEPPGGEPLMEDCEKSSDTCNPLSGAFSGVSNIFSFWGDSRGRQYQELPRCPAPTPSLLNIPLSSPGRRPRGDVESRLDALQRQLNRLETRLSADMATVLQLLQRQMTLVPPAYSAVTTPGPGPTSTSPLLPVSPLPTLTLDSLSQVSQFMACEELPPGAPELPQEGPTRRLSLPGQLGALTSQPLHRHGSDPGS
Cytochrome P450 3A4, sequence (P08684 whole entry): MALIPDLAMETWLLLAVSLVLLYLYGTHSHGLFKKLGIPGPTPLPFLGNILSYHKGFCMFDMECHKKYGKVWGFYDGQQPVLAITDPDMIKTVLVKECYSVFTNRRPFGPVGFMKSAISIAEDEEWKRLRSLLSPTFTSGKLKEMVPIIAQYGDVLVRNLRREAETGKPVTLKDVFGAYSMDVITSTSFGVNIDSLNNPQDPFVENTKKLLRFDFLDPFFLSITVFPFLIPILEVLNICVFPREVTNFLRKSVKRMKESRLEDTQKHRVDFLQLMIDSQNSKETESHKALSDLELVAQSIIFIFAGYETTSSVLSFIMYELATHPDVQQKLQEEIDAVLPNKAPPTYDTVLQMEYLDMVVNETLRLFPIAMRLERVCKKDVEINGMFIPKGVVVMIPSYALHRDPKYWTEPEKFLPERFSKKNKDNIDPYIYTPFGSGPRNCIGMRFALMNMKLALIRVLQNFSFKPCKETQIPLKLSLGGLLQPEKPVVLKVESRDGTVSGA
Cytochrome P450 2C19, sequence (P33261 whole entry): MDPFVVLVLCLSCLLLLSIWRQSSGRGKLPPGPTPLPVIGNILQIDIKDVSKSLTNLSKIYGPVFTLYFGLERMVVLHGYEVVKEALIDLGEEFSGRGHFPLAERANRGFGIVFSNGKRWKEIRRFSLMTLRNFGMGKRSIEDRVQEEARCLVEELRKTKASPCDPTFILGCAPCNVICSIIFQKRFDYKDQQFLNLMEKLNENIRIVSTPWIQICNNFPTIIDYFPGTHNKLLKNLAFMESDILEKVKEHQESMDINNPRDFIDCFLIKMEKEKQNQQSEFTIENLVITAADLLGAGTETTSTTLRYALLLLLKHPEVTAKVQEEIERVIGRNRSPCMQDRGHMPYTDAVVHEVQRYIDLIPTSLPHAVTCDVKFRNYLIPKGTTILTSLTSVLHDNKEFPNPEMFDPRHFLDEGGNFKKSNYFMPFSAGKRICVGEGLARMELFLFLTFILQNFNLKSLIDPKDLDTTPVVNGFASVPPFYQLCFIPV
Cytochrome P450 2C9, sequence (P11712 whole entry): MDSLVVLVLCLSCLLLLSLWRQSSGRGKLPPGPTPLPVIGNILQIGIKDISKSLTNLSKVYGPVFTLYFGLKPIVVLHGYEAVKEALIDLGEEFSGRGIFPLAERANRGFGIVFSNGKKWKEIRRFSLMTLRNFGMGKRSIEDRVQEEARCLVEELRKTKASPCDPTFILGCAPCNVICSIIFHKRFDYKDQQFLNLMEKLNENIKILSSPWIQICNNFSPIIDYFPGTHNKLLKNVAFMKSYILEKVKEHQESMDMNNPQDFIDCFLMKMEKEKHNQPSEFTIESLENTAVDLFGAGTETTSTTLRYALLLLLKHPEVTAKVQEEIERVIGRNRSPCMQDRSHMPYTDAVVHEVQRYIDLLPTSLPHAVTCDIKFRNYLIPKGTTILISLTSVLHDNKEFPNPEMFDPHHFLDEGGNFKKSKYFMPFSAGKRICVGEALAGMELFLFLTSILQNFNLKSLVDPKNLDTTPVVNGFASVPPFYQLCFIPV

IC50 [1] [nM] | AUC at 24 h [3] [ng·h/mL] | IC50 [4] [nM] | SMILES | inhibition (INH) [2] [%] | also measured
1.9 | 640 | 3.9 | CS(=O)(=O)N1CCC(NC(=O)NC23CC4CC(CC(C4)C2)C3)CC1 | -2.8 | 
 | 7300 | 64 | CC(C)S(=O)(=O)N1CCC(NC(=O)Nc2ccc(OC(F)(F)F)cc2)CC1 | 11 | 
 | 19600 | 226 | CC(=O)N1CCC(NC(=O)Nc2cccc(C(F)(F)F)c2)CC1 | 10 | 
14 |  | 120 | CC(=O)N1CCC(NC(=O)NC2C3CCC2CC3)CC1 (stereo not given) |  | 
120 |  |  | CC(=O)N1CCC(NC(=O)NC23CC4(F)CC(F)(CC(F)(C4)C2)C3)CC1 |  | 
13 | 1780 | 270 | CC(=O)N1CCC(NC(=O)NC2CCC(C(C)(C)C)CC2)CC1 (stereo not given) | 7 | 
 | 5890 |  | CC(C)S(=O)(=O)N1CCC(NC(=O)Nc2ccc(C(F)(F)F)cc2)CC1 | 13 | 
29 |  |  | CC(=O)N1CCC(NC(=O)NC2CCCCC2)CC1 |  | 
58 |  |  | CC(=O)N1CCC(NC(=O)NC23CC4CC(F)(CC(F)(C4)C2)C3)CC1 |  | 
185 |  |  | CC(=O)N1CCC(NC(=O)NC2CCC(F)(F)CC2)CC1 |  | 
6 |  | 38 | CC(=O)N1CCC(NC(=O)NC2CCC(C)(C)CC2)CC1 | 0.8 | 
6.4 | 8320 | 67 | O=C(NC1CCCCC1)NC1CCN(C(=O)c2ccccn2)CC1 | 3.4 | 
 | 6850 |  | CS(=O)(=O)N1CCC(NC(=O)Nc2ccc(C(F)(F)F)cc2)CC1 |  | 
 | 13100 |  | CC(=O)N1CCC(NC(=O)Nc2ccc(C(F)(F)F)cc2)CC1 |  | 
 | 11300 | 6.7 | O=C(Nc1ccc(OC(F)(F)F)cc1)NC1CCN(C(=O)c2cccnc2)CC1 | 57 | 
0.8 | 7840 | 27 | CC(=O)N1CCC(NC(=O)NC2CCCCCC2)CC1 | 9 | 
25 | 1480 | 300 | CC(=O)N1CCC(NC(=O)NC2CC3(C)CCC2CC3)CC1 (stereo not given) |  | 

SMILES | IC50 [1] [nM] | AUC at 24 h [3] [ng·h/mL] | IC50 [4] [nM] | inhibition (INH) [2] [%] | also measured
CC(=O)N1CCC(NC(=O)NC23CC4CC(CC(C4)C2)C3)CC1 [AR9281] |  | 720 |  | < 8 | bioavailability [5]: 100%; Activity (Mus musculus [6]): Active; inhibition in vivo at 50 mg/kg (Rattus norvegicus [7]): 8%; Activity (Rattus norvegicus [8]): Active; inhibition (INH) (Cytochrome P450 1A2): Not Active; inhibition (INH) (Cytochrome P450 3A4): Not Active; inhibition (INH) (Cytochrome P450 2B6): Not Active; bioavailability [9]: 25%; Activity (Rattus norvegicus [10]): inactive; inhibition (INH) (Cytochrome P450 2C19): Not Active; inhibition (INH) (Cytochrome P450 2C9): Not Active; Activity (Mus musculus [11]): Active
